Experiments:
[1] = target: T1, Serine/threonine-protein kinase Nek1 (Homo sapiens, UniProt Q96PY6); assay: Inhibition of wild-type human partial length NEK1 (M1 to K278 residues) expressed in bacterial expression system by Kinomescan method
T1 sequence (Q96PY6 whole entry): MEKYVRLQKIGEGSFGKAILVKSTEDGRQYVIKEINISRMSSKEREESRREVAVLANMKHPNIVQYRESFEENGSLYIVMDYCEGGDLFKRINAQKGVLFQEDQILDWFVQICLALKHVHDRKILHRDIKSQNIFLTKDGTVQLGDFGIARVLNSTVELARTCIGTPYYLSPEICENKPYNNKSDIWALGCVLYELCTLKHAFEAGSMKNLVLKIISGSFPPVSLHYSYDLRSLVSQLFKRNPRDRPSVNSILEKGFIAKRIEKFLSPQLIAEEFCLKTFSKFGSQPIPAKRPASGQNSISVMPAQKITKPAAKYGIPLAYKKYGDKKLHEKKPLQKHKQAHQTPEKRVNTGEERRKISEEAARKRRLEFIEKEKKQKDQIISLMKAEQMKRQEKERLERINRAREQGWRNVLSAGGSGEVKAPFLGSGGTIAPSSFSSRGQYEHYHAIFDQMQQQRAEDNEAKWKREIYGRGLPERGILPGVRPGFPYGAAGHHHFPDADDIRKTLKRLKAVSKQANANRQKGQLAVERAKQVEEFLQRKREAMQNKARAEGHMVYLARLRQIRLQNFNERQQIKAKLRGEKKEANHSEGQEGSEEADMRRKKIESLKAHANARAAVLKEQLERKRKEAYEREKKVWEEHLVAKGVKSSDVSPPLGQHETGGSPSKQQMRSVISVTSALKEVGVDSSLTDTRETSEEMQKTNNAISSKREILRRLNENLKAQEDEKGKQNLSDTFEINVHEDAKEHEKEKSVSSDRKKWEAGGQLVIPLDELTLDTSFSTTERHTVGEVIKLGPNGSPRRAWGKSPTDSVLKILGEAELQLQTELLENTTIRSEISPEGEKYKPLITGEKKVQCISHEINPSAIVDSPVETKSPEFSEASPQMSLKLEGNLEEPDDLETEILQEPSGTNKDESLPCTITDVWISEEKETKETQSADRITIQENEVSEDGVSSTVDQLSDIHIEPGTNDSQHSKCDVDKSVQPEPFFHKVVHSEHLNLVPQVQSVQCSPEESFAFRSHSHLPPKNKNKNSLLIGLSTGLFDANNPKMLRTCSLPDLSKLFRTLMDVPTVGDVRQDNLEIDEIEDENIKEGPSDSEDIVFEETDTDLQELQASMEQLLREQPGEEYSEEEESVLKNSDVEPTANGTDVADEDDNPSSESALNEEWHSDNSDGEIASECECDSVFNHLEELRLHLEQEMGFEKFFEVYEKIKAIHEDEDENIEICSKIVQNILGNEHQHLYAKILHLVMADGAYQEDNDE

[2] = target: T2, Cyclin-dependent kinase 8 (Homo sapiens, UniProt P49336); assay: Inhibition of wild-type human partial length CDK8 (M1 to T360 residues) expressed in bacterial expression system at 10 uM by Kinomescan method relative to control
Procedure, shortened: (§1)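 Ambit KINOMEscan binding panel run at a single 10 μM concentration; results expressed relative to control, with a 90% inhibition cutoff applied.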

[3] = target: T3, Serine/threonine-protein kinase Nek1 (Homo sapiens) (UniProt Q96PY6); assay: Inhibition of wild-type human partial length NEK1 (M1 to K278 residues) expressed in bacterial expression system at 10 uM by Kinomescan method relative to control; procedure, shortened: as §1
T3 sequence (whole entry): T1 sequence (Q96PY6 whole entry)

[4] = target: T2, Cyclin-dependent kinase 8; assay: Inhibition of CDK8 in human HepG2 cells assessed as reduction in IFNgamma-induced STAT1 phosphorylation at S727 measured after 18 hrs by Western blot analysis; type: cell-based
[5] = target: T4, Cyclin-dependent kinase 19 (Homo sapiens, UniProt Q9BWU1); assay: Inhibition of human CDK19 (M1 to N360 residues) expressed in bacterial expression system at 10 uM by KINOMEscan assay relative to control
[6] = target: T2, Cyclin-dependent kinase 8; assay: Inhibition of CDK8 (unknown origin)
[7] = target: 1-phosphatidylinositol 3-phosphate 5-kinase (Homo sapiens) (UniProt Q9Y2I7); assay: Inhibition of wild-type human partial length PIKFYVE (F1512 to C2098 residues) expressed in mammalian expression system at 10 uM by Kinomescan method relative to control; procedure, shortened: as §1
[8] = target: T4, Cyclin-dependent kinase 19; assay: Inhibition of human CDK19 (M1 to N360 residues) expressed in bacterial expression system by KINOMEscan assay

T2 sequence (P49336 whole entry, the tested form may be a part): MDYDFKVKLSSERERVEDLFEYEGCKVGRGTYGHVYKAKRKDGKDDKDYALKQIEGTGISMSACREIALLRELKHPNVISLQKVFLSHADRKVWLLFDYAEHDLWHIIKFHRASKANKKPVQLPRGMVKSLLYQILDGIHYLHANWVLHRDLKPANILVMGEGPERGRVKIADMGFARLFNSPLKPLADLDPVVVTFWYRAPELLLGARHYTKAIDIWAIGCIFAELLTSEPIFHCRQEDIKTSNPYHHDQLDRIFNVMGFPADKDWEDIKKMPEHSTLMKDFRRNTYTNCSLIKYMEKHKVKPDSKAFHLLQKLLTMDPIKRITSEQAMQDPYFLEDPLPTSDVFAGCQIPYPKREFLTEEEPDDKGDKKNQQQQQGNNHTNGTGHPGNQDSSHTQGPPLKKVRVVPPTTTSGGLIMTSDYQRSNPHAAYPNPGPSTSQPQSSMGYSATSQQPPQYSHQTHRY
T4 sequence (Q9BWU1 whole entry, the tested form may be a part): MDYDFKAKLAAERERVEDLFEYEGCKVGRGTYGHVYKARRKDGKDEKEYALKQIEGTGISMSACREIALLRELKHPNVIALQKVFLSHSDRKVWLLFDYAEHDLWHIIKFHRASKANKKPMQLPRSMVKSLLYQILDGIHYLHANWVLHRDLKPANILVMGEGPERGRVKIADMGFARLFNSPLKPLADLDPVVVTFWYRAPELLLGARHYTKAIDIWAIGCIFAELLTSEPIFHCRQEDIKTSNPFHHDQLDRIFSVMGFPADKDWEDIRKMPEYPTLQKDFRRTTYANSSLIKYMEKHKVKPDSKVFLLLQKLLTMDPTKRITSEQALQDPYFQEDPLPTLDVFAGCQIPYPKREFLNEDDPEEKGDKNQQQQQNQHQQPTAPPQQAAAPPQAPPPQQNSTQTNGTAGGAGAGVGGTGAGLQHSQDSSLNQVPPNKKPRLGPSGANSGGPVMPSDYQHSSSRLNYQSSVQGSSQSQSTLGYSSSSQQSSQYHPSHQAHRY
Chain of 1-phosphatidylinositol 3-phosphate 5-kinase (Homo sapiens) (Q9Y2I7 whole entry, the tested form may be a part): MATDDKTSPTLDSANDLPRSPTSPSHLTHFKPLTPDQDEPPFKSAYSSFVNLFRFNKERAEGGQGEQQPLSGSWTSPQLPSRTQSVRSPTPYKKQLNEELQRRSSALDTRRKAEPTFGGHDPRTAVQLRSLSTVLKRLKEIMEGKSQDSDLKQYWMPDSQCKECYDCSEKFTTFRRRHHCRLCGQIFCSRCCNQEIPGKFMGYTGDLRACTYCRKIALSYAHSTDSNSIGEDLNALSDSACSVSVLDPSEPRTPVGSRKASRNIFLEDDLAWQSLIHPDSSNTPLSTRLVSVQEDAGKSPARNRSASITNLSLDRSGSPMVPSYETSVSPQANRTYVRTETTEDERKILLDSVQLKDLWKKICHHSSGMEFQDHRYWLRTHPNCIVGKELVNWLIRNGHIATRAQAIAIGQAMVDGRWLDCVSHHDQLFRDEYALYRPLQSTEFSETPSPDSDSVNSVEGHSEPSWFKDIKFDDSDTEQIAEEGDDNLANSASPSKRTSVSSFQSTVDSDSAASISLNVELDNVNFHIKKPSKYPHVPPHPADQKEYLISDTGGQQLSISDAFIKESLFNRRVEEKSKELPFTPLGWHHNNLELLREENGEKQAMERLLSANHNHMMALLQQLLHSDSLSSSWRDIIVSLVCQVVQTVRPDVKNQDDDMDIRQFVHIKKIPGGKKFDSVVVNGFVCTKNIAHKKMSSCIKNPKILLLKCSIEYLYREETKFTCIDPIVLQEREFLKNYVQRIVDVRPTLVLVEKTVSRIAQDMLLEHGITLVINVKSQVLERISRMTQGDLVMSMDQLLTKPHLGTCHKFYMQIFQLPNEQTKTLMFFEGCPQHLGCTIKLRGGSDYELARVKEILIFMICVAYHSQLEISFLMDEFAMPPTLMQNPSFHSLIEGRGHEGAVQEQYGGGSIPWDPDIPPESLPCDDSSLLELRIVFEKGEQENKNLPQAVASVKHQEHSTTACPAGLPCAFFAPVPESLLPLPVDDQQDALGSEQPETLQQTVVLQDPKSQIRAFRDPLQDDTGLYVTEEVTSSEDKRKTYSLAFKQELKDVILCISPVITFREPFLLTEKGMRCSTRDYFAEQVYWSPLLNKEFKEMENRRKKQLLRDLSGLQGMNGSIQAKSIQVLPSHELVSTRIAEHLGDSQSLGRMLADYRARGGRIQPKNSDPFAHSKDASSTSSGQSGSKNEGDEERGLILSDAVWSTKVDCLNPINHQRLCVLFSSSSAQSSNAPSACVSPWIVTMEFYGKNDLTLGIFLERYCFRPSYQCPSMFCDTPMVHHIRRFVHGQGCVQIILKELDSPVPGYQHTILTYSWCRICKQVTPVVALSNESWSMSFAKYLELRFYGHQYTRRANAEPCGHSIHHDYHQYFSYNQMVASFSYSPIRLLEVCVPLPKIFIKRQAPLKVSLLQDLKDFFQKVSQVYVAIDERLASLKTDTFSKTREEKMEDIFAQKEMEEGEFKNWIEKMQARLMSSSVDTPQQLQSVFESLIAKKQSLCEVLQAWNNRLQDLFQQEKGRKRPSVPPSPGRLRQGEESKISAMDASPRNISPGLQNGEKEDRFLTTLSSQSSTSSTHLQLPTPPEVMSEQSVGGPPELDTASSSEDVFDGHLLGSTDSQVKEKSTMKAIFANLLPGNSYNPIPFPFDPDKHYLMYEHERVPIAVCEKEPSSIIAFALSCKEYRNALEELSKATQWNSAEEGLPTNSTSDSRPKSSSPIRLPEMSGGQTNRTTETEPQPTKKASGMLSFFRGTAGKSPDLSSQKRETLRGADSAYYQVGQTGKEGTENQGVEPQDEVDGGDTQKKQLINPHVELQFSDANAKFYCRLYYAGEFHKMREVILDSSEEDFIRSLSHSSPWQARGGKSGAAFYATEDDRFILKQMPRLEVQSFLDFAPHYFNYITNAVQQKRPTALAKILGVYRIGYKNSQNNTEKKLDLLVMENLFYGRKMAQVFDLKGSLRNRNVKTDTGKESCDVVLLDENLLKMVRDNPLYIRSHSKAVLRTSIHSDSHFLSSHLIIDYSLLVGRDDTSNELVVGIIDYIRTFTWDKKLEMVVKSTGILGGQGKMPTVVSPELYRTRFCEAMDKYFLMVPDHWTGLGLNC

CN(C)[C@H]1CC[C@@]2(C)C(=CC[C@H]3[C@@H]4CC[C@H](c5ccc6ccncc6c5)[C@@]4(C)CC[C@@H]32)C1
IC50 [1]: > 10000 nM | inhibition [2]: > 90% | inhibition [3]: > 90% | inhibition [4]: Dose-dependent effect | inhibition [5]: > 90% | IC50 [6]: 16 nM | inhibition [7]: > 90% | IC50 [8]: 8 nM

— ChEMBL document CHEMBL4145630, “Development of Highly Potent and Selective Steroidal Inhibitors and Degraders of CDK8” (ACS Med Chem Lett, 2018)
